Reference: ChEMBL document CHEMBL1149292, “A rational utilization of high-throughput screening affords selective, orally bioavailable 1-benzyl-3-carboxyazetidine sphingosine-1-phosphate-1 receptor agonists” (J Med Chem, 2004)
The source made the active and inactive calls. The calls are words filed in the database; no cut-off is given here.

Columns and labels:
[1] = tested on: Mus musculus; test: Decrease in peripheral blood lymphocytes in po dosed mouse after 3 hrs; format: functional
Outline: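 Compound given orally to mice. Peripheral blood lymphocyte counts taken 3 h after dosing, expressed as average percent decrease in n = 3 animals versus controls (n = 3). ED50 from dose-titration.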

[2] = tested on: Rattus norvegicus; test: Decrease in peripheral blood lymphocyte counts in Lewis rat at 10 mg/kg, po after 24 hrs; format: functional
Outline: (§1)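 Rat oral dose-titration at 1–30 mpk po. Peripheral blood lymphocyte counts and plasma compound concentrations determined 24 h postdose.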

[3] = tested on: Rattus norvegicus; test: Decrease in peripheral blood lymphocyte counts in Lewis rat at 30 mg/kg, po after 24 hrs; format: functional; outline: as §1
[4] = tested on: Rattus norvegicus; test: Decrease in peripheral blood lymphocytes in Lewis rat at 1 mg/kg, po after 24 hrs relative to control; format: functional; set-up: scale not given: the % may be the effect or the level left; outline: as §1
[5] = Half life in rat at 2 mg/kg, po and 1 mg/kg, iv; format: ADME, organism-based; conditions: in vivo
Outline: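 Rat PK at 2.0 mpk po and 1.0 mpk iv. Plasma compound levels measured.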

[6] = Plasma concentration in femoral artery cannulated Lewis rat at 3 mg/kg, po after 56 hrs; format: ADME, organism-based; set-up: dose 3 mg/kg, route oral
Outline: (§2)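 Femoral artery cannulated Lewis rats (n = 3) got a single 3 mpk oral dose. Compound plasma concentration (nM) was measured serially over time up to 72 h postdose. Peripheral blood lymphocyte counts were taken in parallel at the same time points. The same animals were later given a second 3 mpk oral dose.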

[7] = tested on: Rattus norvegicus; test: Decrease in peripheral blood lymphocyte counts in femoral artery cannulated Lewis rat at 3 mg/kg, po after 0.25 hrs; format: functional
Outline: (§3)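 Femoral artery cannulated Lewis rats (n = 3) given a single 3 mpk oral dose. PBL counts and plasma compound concentration sampled over time up to 72 h postdose. A repeat 3 mpk po challenge was given to the same animals.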

[8] = tested on: Rattus norvegicus; test: Decrease in peripheral blood lymphocyte counts in femoral artery cannulated Lewis rat at 3 mg/kg, po after 0.5 hrs; format: functional; outline: as §3
[9] = tested on: Rattus norvegicus; test: Decrease in peripheral blood lymphocyte counts in femoral artery cannulated Lewis rat at 3 mg/kg, po after 2 hrs; format: functional; outline: as §3
[10] = tested on: Rattus norvegicus; test: Decrease in peripheral blood lymphocyte counts in femoral artery cannulated Lewis rat at 3 mg/kg, po after 4 hrs; format: functional; outline: as §3
[11] = tested on: Rattus norvegicus; test: Decrease in peripheral blood lymphocyte counts in femoral artery cannulated Lewis rat at 3 mg/kg, po after 20 hrs; format: functional; outline: as §3
[12] = tested on: Rattus norvegicus; test: Decrease in peripheral blood lymphocyte counts in femoral artery cannulated Lewis rat at 3 mg/kg, po after 56 hrs; format: functional; outline: as §3
[13] = Volume of distribution at steady state in rat at 2 mg/kg, po and 1 mg/kg, iv; format: ADME, organism-based; conditions: in vivo, read-out: Vdss
[14] = Bioavailability in rhesus monkey at 1 mg/kg, po and 0.5 mg/kg, iv; format: ADME, organism-based, Macaca mulatta; conditions: in vivo
Outline: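 Single-dose PK at 1.0 mpk po and 0.5 mpk iv. Plasma compound levels measured.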

[15] = tested on: Rhesus monkey; test: Maximal decrease in peripheral blood lymphocyte in rhesus monkey at 1 mg/kg, po after 24 hrs; format: functional, organism-based; set-up: dose 1 mg/kg; conditions: Macaca mulatta
Outline: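 Complete blood counts run alongside plasma concentrations after a single 1.0 mpk oral dose in beagle dog or rhesus monkey. Lymphocyte counts followed over time, with PBL lowering assessed at 24 h postdose.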

[16] = Plasma concentration in Lewis rat at 1 mg/kg, po after 24 hrs; format: ADME, organism-based; set-up: dose 1 mg/kg, route oral; outline: as §1
[17] = Plasma concentration in Lewis rat at 3 mg/kg, po after 24 hrs; format: ADME, organism-based; set-up: dose 3 mg/kg, route oral; outline: as §1
[18] = Plasma concentration in Lewis rat at 10 mg/kg, po after 24 hrs; format: ADME, organism-based; set-up: dose 10 mg/kg, route oral; outline: as §1
[19] = tested on: Rattus norvegicus; test: Decrease in peripheral blood lymphocyte counts in femoral artery cannulated Lewis rat at 3 mg/kg, po after 72 hrs; format: functional; outline: as §3
[20] = Plasma concentration in femoral artery cannulated Lewis rat at 3 mg/kg, po after 72 hrs; format: ADME, organism-based; set-up: dose 3 mg/kg, route oral; outline: as §2
[21] = Plasma concentration in femoral artery cannulated Lewis rat at 3 mg/kg, po after 0.5 hrs; format: ADME, organism-based; set-up: dose 3 mg/kg, route oral; outline: as §3
[22] = Plasma concentration in femoral artery cannulated Lewis rat at 3 mg/kg, po after 2 hrs; format: ADME, organism-based; set-up: dose 3 mg/kg, route oral; outline: as §2
[23] = Plasma concentration in femoral artery cannulated Lewis rat at 3 mg/kg, po after 6 hrs; format: ADME, organism-based; set-up: dose 3 mg/kg, route oral; outline: as §2
[24] = Plasma concentration in femoral artery cannulated Lewis rat at 3 mg/kg, po after 8 hrs; format: ADME, organism-based; set-up: dose 3 mg/kg, route oral; outline: as §2
[25] = Plasma concentration in femoral artery cannulated Lewis rat at 3 mg/kg, po after 12 hrs; format: ADME, organism-based; set-up: dose 3 mg/kg, route oral; outline: as §2
[26] = Plasma concentration in femoral artery cannulated Lewis rat at 3 mg/kg, po after 16 hrs; format: ADME, organism-based; set-up: dose 3 mg/kg, route oral; outline: as §2
[27] = Half life in Beagle dog at 1 mg/kg, po and 0.5 mg/kg, iv; conditions: in vivo
[28] = Half life in rhesus monkey at 1 mg/kg, po and 0.5 mg/kg, iv; conditions: in vivo

Work on O=C(O)C1CN(Cc2ccc(OCc3cc(-c4ccccc4)c(C(F)(F)F)s3)cc2)C1 yielded an ED50 [1] of 0.44 mg/kg, an Activity [2] of 1530 µL⁻¹ and an Activity [3] of 1430 µL⁻¹. It also gave an Activity [4] of 68%, a half-life [5] of 6.7 h and a concentration at 56 h [6] of 10 nM. For the same compound, the Activity [7] was 4400 µL⁻¹, the Activity [8] was 4200 µL⁻¹ and the Activity [9] was 1770 µL⁻¹. It also gave an Activity [10] of 1130 µL⁻¹, an Activity [11] of 1530 µL⁻¹ and an Activity [12] of 4270 µL⁻¹. The Vd [13] was 10 L/kg, the bioavailability [14] was 76% and the Activity [15] was “Active”. The concentration at 24 h [16] was 22 nM, the concentration at 24 h [17] was 95 nM and the concentration at 24 h [18] was 370 nM. For the same compound, the Activity [19] was 7000 µL⁻¹, the concentration at 72 h [20] was 8 nM and the concentration at 0.5 h [21] was 200 nM. For the same compound, the concentration at 2 h [22] was 310 nM, the concentration at 6 h [23] was 380 nM and the concentration at 8 h [24] was 310 nM. For the same compound, the concentration at 12 h [25] was 280 nM, the concentration at 16 h [26] was 170 nM and the half-life [27] was 9.7 h. It also gave a half-life [28] of 12.5 h.
